Experimental data published in ChEMBL document CHEMBL3352511, “Pyrrole-3-carboxamides as potent and selective JAK2 inhibitors” (Bioorg Med Chem, 2014).
Values after ≈ are worked out from the molar mass of the structure shown. Active and inactive are the calls of the source. No cut-off for these calls is given here.

Assays:
[1] = biological target: Dual specificity tyrosine-phosphorylation-regulated kinase 1A (Homo sapiens) (UniProt Q13627); assay: Inhibition of human DYRK1A at 0.1 uM
Summary of the method: (§1)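 KINOMEscan active-site-directed competition binding panel of 442 human kinases, compound tested at 0.1 µM. Primary screen results expressed as % Ctrl, where lower values mean stronger binding.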

Mus musculus [2] = assay: Toxicity in human SET2 cells xenografted SCID mouse assessed as reversible body weight loss at 50 mg/kg, po bid administered as 5 days on 5 days off for 3 cycles; format: organism-based; parameters: dose 50 mg/kg, route oral; details: in vivo, 120 h
Summary of the method: (§2)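 SET-2 xenografts (10^7 cells s.c.) in irradiated female SCID mice, seven per study, dosed orally from 100-200 mm³ tumours, with 0.5% methocel vehicle controls. Body weight loss recorded at end of treatment.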

[3] = Half life in Balb nu/nu mouse at 10 mg/kg, po; format: ADME, organism-based; parameters: dose 10 mg/kg, route oral; details: in vivo
Summary of the method: (§3)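 Overnight-fasted male Nu/Nu mice, single oral dose in 0.5% methocel, three mice. Saphenous vein blood taken at predose, 0.083, 0.5, 1, 6 and 24 h. Plasma obtained by centrifugation at 10,000g, 3 min, 4 °C, stored at -80 °C, then analysed by LC/MS/MS.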

[4] = Volume of distribution at steady state in Balb nu/nu mouse at 10 mg/kg, iv; format: ADME, organism-based; parameters: dose 10 mg/kg, route intravenous; details: in vivo, read-out: Vdss
Summary of the method: (§4)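 Overnight-fasted male Nu/Nu mice, single intravenous dose in 10% Tween 80 in 5% dextrose, three mice. Saphenous vein blood taken at predose, 0.083, 0.5, 1, 6 and 24 h. Plasma obtained by centrifugation at 10,000g, 3 min, 4 °C, stored at -80 °C, then analysed by LC/MS/MS.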

JAK3/JAK1 (Homo sapiens) = JAK3/JAK1 (Homo sapiens) (UniProt P52333+P23458); assay: Inhibition of JAK1/3-induced STAT5 phosphorylation in IL-2-activated human DERL7 cells at 10 uM after 2 hrs by SDS-PAGE analysis; format: cell-based
Summary of the method: (§5)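 DERL-7 cells were kept in RPMI 1640 with 10% FBS and 20 ng/ml human IL-2, then starved 18 h. Compound was applied for 2 h, followed by IL-2 stimulation (20 ng/ml, 15 min, 37 °C). Cold-PBS-washed cells were lysed in RIPA. Lysates were resolved by SDS-PAGE and western blotted for P-STAT5 and total STAT5, with ECL detection.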

[5] = Antitumor activity against human SET2 cells xenografted in SCID mouse assessed as tumor growth inhibition at 50 mg/kg, po bid administered as 5 days on 5 days off for 3 cycles; format: functional; details: SET-2, 120 h, read-out: TGI
Summary of the method: (§6)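 Female SCID mice, 5–6 weeks old, given 200 Rads whole-body gamma irradiation, then inoculated s.c. with 10^7 SET-2 cells. Dosing by mouth started at 100-200 mm³ tumours; controls received vehicle (0.5% methocel). Seven animals per study.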

[6] = Solubility of the compound in buffer at pH7; format: physicochemical; details: pH 7
[7] = biological target: Dual specificity protein kinase CLK4 (Homo sapiens) (UniProt Q9HAZ1); assay: Inhibition of human CLK4 at 0.1 uM; summary of the method: as §1
[8] = Clearance in Balb nu/nu mouse at 10 mg/kg, iv; format: ADME, organism-based; parameters: dose 10 mg/kg, route intravenous; details: in vivo; summary of the method: as §4
A2780 = assay: Antiproliferative activity against human A2780 cells after 72 hrs by Cell Titer-Glo assay; format: functional, cell-based; details: A2780, 72 h
[9] = Antitumor activity against human SET2 cells xenografted in SCID mouse assessed as tumor growth inhibition at 15 mg/kg, po bid for 10 consecutive days; format: functional; details: SET-2, read-out: TGI; summary of the method: as §6
SET-2 [10] = assay: Effect on total STAT3 level in human SET2 cells at 0.08 to 10 uM after 2 hrs by SDS-PAGE analysis; format: functional, cell-based
Summary of the method: (§7)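 SET-2 cells were grown in RPMI 1640 with 10% FBS at 37 °C, 5% CO₂, and exposed to compound or DMSO for 2 h at 37 °C. Cells were washed in cold PBS and lysed in RIPA buffer. Equal lysate amounts went through SDS-PAGE and nitrocellulose transfer, then 5% milk/TBST blocking and overnight 4 °C probing for total STAT3/STAT5 and phospho-STAT, with ECL detection.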

[11] = Antitumor activity against human SET2 cells xenografted in SCID mouse assessed as tumor growth inhibition at 30 mg/kg, po bid for 10 consecutive days; format: functional; details: SET-2, read-out: TGI; summary of the method: as §6
[12] = biological target: Dual specificity protein kinase CLK2 (Homo sapiens) (UniProt P49760); assay: Inhibition of human CLK2 at 0.1 uM; summary of the method: as §1
DERL7 = assay: Effect on total STAT5 level in IL-2-activated human DERL7 cells at 0.08 to 10 uM after 2 hrs by SDS-PAGE analysis; format: functional, cell-based; summary of the method: as §5
SET-2 [13] = assay: Inhibition of STAT5 phosphorylation in human SET2 cells xenografted in SCID mouse assessed as tumor growth inhibition at 50 mg/kg, po as single dose measured up to 12 hrs post treatment; format: functional, organism-based; parameters: dose 50 mg/kg
Summary of the method: (§8)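 SET-2 s.c. xenografts in irradiated female SCID mice were given one oral dose. Tumours were collected at several post-treatment times, 3 animals per time. Tumour lysates were western blotted for P-STAT5 and P-STAT3, with GAPDH as loading control.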

[14] = Oral bioavailability in Balb nu/nu mouse at 10 mg/kg; format: ADME, organism-based; details: in vivo; summary of the method: as §3
SET-2 [15] = assay: Inhibition of STAT3 phosphorylation in human SET2 cells xenografted in SCID mouse assessed as tumor growth inhibition at 30 mg/kg, po as single dose measured at 1 to 3 hrs post treatment; format: functional, organism-based; parameters: dose 30 mg/kg; summary of the method: as §8
[16] = AUC(infinity) in Balb nu/nu mouse at 10 mg/kg, iv; format: ADME, organism-based, Plasma; parameters: dose 10 mg/kg, route intravenous, time infinity; details: Balb nu/nu, plasma; summary of the method: as §4
SET-2 [17] = assay: Effect on total STAT5 level in human SET2 cells at 0.08 to 10 uM after 2 hrs by SDS-PAGE analysis; format: functional, cell-based; summary of the method: as §7
[18] = Cmax in Balb nu/nu mouse at 10 mg/kg, iv; format: ADME, organism-based; parameters: dose 10 mg/kg, route intravenous; details: in vivo; summary of the method: as §4
Mus musculus [19] = assay: Toxicity in human SET2 cells xenografted SCID mouse assessed as reversible body weight loss at 15 mg/kg, po bid for 10 consecutive days; format: organism-based; parameters: dose 15 mg/kg, route oral; details: in vivo; summary of the method: as §2
[20] = AUC(infinity) in Balb nu/nu mouse at 10 mg/kg, po; format: ADME, organism-based; parameters: time infinity, dose 10 mg/kg, route oral; details: plasma; summary of the method: as §3
[21] = Cmax in Balb nu/nu mouse at 10 mg/kg, po; format: ADME, organism-based; parameters: dose 10 mg/kg, route oral; details: in vivo; summary of the method: as §3
[22] = Antiproliferative activity against human DERL7 cells after 72 hrs by Cell Titer-Glo assay; format: functional, cell-based; details: DERL7, 72 h
[23] = biological target: Tyrosine-protein kinase JAK2 (Homo sapiens, UniProt O60674, V617F)
Chain of Tyrosine-protein kinase JAK2 (O60674 whole entry V617F): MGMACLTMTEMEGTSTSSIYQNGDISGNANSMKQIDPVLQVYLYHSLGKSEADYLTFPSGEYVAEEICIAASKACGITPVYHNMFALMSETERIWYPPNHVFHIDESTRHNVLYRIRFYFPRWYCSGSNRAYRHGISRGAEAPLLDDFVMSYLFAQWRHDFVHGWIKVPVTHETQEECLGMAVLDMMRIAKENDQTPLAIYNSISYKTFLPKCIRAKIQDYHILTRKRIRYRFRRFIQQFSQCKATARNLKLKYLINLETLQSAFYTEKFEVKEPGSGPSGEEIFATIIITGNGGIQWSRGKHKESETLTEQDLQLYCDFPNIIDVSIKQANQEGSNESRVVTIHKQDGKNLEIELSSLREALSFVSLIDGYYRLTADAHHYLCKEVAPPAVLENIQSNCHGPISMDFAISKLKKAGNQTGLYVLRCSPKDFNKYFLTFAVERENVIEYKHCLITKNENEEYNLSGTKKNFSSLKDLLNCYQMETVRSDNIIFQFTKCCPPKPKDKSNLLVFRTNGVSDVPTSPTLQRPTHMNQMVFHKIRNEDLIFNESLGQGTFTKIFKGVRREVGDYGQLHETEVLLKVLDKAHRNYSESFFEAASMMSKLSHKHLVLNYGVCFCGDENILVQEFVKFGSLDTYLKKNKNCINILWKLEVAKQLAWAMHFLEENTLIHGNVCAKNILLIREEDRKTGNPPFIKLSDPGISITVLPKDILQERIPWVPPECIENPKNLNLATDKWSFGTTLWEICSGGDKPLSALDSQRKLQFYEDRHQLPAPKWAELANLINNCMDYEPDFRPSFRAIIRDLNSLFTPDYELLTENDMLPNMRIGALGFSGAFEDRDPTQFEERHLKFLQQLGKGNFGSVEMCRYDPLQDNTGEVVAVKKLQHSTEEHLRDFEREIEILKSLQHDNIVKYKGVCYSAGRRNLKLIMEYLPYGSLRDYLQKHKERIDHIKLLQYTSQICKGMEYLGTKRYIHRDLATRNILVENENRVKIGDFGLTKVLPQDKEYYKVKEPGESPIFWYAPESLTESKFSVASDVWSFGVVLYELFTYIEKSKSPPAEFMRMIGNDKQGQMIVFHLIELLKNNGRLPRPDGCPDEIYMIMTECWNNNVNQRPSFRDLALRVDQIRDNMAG

Chain of Dual specificity protein kinase CLK2 (Homo sapiens) (P49760 whole entry, looked up): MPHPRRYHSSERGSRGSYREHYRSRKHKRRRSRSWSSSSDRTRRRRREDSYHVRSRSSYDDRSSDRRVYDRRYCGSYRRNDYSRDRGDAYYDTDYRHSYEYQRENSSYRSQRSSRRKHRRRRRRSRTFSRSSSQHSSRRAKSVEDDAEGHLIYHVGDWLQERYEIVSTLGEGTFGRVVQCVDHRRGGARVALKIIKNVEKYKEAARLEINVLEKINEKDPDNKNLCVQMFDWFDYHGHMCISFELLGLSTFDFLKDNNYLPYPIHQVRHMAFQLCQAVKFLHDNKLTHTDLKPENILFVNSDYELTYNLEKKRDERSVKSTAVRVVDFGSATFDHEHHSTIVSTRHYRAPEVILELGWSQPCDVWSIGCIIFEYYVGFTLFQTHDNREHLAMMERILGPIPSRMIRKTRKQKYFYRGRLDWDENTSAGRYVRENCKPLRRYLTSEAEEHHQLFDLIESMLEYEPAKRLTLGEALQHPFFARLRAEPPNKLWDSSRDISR
Chain of Dual specificity protein kinase CLK4 (Homo sapiens) (Q9HAZ1 whole entry, looked up): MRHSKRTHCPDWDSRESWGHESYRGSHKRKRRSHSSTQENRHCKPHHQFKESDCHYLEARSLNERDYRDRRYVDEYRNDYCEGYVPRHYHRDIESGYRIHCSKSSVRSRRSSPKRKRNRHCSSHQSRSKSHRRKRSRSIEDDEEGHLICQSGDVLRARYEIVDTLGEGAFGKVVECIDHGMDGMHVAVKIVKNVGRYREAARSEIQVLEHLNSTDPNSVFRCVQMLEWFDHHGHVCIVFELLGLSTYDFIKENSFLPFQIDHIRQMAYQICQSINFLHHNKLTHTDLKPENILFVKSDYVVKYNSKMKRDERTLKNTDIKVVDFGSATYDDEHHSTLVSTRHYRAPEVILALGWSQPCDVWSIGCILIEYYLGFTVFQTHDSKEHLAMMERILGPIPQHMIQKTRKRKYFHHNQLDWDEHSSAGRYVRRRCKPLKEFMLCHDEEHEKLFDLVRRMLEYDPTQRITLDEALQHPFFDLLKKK

Which results are given for `NC(=O)c1cc(-c2ccnc(N)n2)[nH]c1-c1cc(C(F)(F)F)ccc1Cl`?
inhibition [1]: 1%; Activity (Mus musculus [2]): 15%; half-life [3]: 2.3 h; Vd [4]: 0.9 L/kg; inhibition (JAK3/JAK1 (Homo sapiens)): Active; inhibition in vivo at 50 mg/kg [5]: 95%; solubility [6]: 159 µM (≈ 60.7 µg/mL); inhibition [7]: 1%; clearance [8]: 16.2 mL/min/kg; IC50 (A2780): 1470 nM; inhibition in vivo at 15 mg/kg [9]: 50%; Activity (SET-2 [10]): inactive; inhibition in vivo at 30 mg/kg [11]: 71%; inhibition [12]: 1%; Activity (DERL7): inactive; inhibition (SET-2 [13]): Active; bioavailability [14]: 31%; inhibition (SET-2 [15]): Active; AUC(0-inf) [16]: 26.4 µM·h; Activity (SET-2 [17]): inactive; Cmax [18]: 17.6 µM; Activity (Mus musculus [19]): 2%; AUC(0-inf) [20]: 9.5 µM·h; Cmax [21]: 4.2 µM; IC50 [22]: 1880 nM; IC50 [23]: 480 nM
